Results on 7 molecules are retold here after ChEMBL document CHEMBL1121967 (J Med Chem, 1982).

Common to all, as to format: functional
Test [1] is filed under the species Oryctolagus cuniculus. Put plainly: Negative log of the concentration producing 50% of the maximum effect was measured in Rabbit mesenteric vein. The method, boiled down: (§1)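 Isolated helical strips of rabbit mesenteric vein, longitudinal strips of guinea pig ileum, or helical strips of guinea pig trachea, held in 10-mL baths of Krebs' solution at 37 °C gassed with 95% O2/5% CO2. Isometric tension recorded. Cumulative agonist concentrations 10⁻¹⁰ to 10⁻⁵ M. pD2 is -log concentration giving 50% of the compound's own maximum. Intrinsic activity is a fraction of SP's, and affinity is relative to SP. Values come from 10-12 determinations.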

For test [2], the species on record is Cavia porcellus. Put plainly: Concentration producing 50% of the maximum effect was tested in guinea pig trachea. Particulars: read-out: ED50 (the source's name). The method, boiled down:
as §1

The species named for test [3] is Cavia porcellus. Put plainly: Negative log of the concentration producing 50% of the maximum effect was measured in guinea pig ileum. Particulars: for Kb: Cavia porcellus, Ileum, read-out: pA2 (converted). The method, boiled down: as §1
The species entered for test [4] is Oryctolagus cuniculus. Put plainly: Concentration producing 50% of the maximum effect was tested in Rabbit mesenteric vein. The method, boiled down: as §1
For test [5], the species on record is Cavia porcellus. Put plainly: Concentration producing 50% of the maximum effect was tested in guinea pig ileum. The following applies: read-out: ED50 (the source's name). The method, boiled down: as §1
Test [6] is filed under the species Cavia porcellus. Nature of the test: Negative log of the concentration producing 50% of the maximum effect was measured in guinea pig trachea. The method, boiled down:
as §1

The species entered for test [7] is Oryctolagus cuniculus. Nature of the test: Relative affinity was determined with substance P(SP) in Rabbit mesenteric vein. The method, boiled down: as §1
For test [8], the species on record is Cavia porcellus. Put plainly: Relative affinity was determined with substance P(SP) in guinea pig trachea. The method, boiled down:
as §1

Test [9] is filed under the species Cavia porcellus. Nature of the test: Relative affinity was determined with substance P(SP) in guinea pig ileum. The method, boiled down: as §1
The species named for test [10] is Cavia porcellus. Nature of the test: Negative log of the concentration producing 50% of the maximum effect was measured in guinea pig ileum as pA2-pA10.
For test [11], the species on record is Cavia porcellus. Nature of the test: Concentration producing 50% of the maximum effect was tested in guinea pig trachea; inactive. The method, boiled down: as §1
The species named for test [12] is Cavia porcellus. Nature of the test: Concentration producing 50% of the maximum effect was tested in guinea pig ileum; inactive. The method, boiled down:
as §1

The species named for test [13] is Oryctolagus cuniculus. Nature of the test: The intrinsic activity was measured in Rabbit mesenteric vein. Particulars: for Kb: read-out: pA2 (converted). The method, boiled down: as §1
The species named for test [14] is Oryctolagus cuniculus. Nature of the test: Negative log of the concentration producing 50% of the maximum effect was measured in Rabbit mesenteric vein as pA2-pA10.
For test [15], the species on record is Cavia porcellus. Nature of the test: The intrinsic activity was measured in guinea pig trachea. The method, boiled down: as §1
The species entered for test [16] is Cavia porcellus. Nature of the test: The intrinsic activity was measured in guinea pig ileum. The method, boiled down: as §1

Values joined by “and” are separate entries in the source; they are usually repeats but may differ in a detail not shown here. Identical values can stand only once. Active and inactive are the calls of the source. The rule behind the calls is not given here. Residues, ends and D or L forms follow the SMILES beside them. A value given as a limit tells only on which side of the number the result lay.

Take `CSCC[C@H](NC(=O)[C@H](CC(C)C)NC(=O)[C@H](Cc1c[nH]c2ccccc12)NC(=O)[C@H](Cc1ccccc1)NC(=O)[C@H](Cc1ccccc1)NC(=O)[C@@H](N)CCCN=C(N)N)C(N)=O` (H-RFFWLM-NH2): the figures for the pD2 in test [1], in test [3] and in test [6] were 6, 5.88 and 6.06, respectively. Also, the EC50 was 860 nM in test [2] and 1300 nM in test [5]. Moreover, the ED50 in [4] worked out at 970 nM. The RA in [7] was determined as 2.7; in [8] it was 20.3; in test [9], 0.1.
On to `CSCC[C@H](NC(=O)[C@H](CC(C)C)NC(=O)[C@H](Cc1c[nH]c2ccccc12)NC(=O)[C@H](Cc1ccccc1)NC(=O)[C@H](Cc1ccccc1)NC(=O)[C@H](CCC(N)=O)NC(=O)[C@H](CCC(N)=O)NC(=O)[C@@H]1CCCN1C(=O)[C@H](CCCCN)NC(=O)[C@@H]1CCCN1C(=O)[C@@H](N)CCCN=C(N)N)C(N)=O`, for which the “pA2 minus pA10 difference” value in test [10] is listed as 0.45. Further, the Kb in test [3] was 21400 nM.
One may read the pA2 as the negative logarithm of the molar antagonist concentration that doubles the agonist concentration needed for the same response. As for `CSCC[C@H](NC(=O)[C@H](CC(C)C)NC(=O)[C@H](Cc1c[nH]c2ccccc12)NC(=O)[C@H](Cc1ccccc1)NC(=O)[C@H](Cc1c[nH]c2ccccc12)NC(=O)[C@H](CCC(N)=O)NC(=O)[C@H](CCC(N)=O)NC(=O)[C@@H]1CCCN1)C(N)=O` (H-PQQWFWLM-NH2), the pA2-pA10 in test [1] was 1. In addition, the ED50 entry in test [11] and in test [12] was “inactive” each time. Also, the Kb in [13] was 2240 nM. In test [10], the “pA2 minus pA10 difference” value is 1 and 1.01. Also, the pA2 in [3] was 5.65 and 5.96. In test [7], the RA was below 0.1.
Turning to `CSCC[C@H](NC(=O)[C@H](Cc1c[nH]c2ccccc12)NC(=O)CNC(=O)[C@H](Cc1ccccc1)NC(=O)[C@H](Cc1ccccc1)NC(=O)[C@@H](N)CCCN=C(N)N)C(N)=O` (H-RFFGWM-NH2), the ED50 result in [11] and in test [12] was “inactive” in each case. Besides, the Kb was 11000 nM in [13] and 9770 nM in test [3]. The “pA2 minus pA10 difference” value in [10] is listed as 0.82. This molecule also displayed an RA in [7] below 0.1. Further, the Activity in [14] is listed as 0.69.
As to `CSCC[C@H](NC(=O)[C@H](CC(C)C)NC(=O)CNC(=O)[C@H](Cc1ccccc1)NC(=O)[C@H](Cc1ccccc1)NC(=O)[C@@H](N)CCC(N)=O)C(N)=O` (H-QFFGLM-NH2), the pD2 in test [1] is recorded as 7.1; in [3], 8.91; in test [6], 7.46. The molecule further registered an Activity in test [13] of 1. In addition, the EC50 in test [2] is 34 nM; in [5] it was 1.2 nM. For the same molecule, the Intrinsic actvity in test [15] came to 1.25; in test [16], 1. Besides, the ED50 in test [4] was 80 nM. For the same molecule, the figures for the RA in [7], in [8] and in [9] were 33, 507 and 146, respectively.
Regarding `CSCC[C@H](NC(=O)[C@H](CC(C)C)NC(=O)CNC(=O)[C@H](Cc1ccccc1)NC(=O)[C@H](Cc1c[nH]c2ccccc12)NC(=O)[C@@H](N)CCCN=C(N)N)C(N)=O` (H-RWFGLM-NH2), the pD2 in [1] amounted to 5.56; in test [3], 6.6; in [6], 5.18. Moreover, the EC50 in test [2] amounted to 6600 nM; in test [5], 250 nM. In test [16], the Intrinsic actvity came to 0.9. For the same molecule, in [4], the ED50 was 2700 nM. In addition, the RA in test [7] turned out to be 0.9; in test [8], 2.8; in test [9], 0.7.
For the molecule `CSCC[C@H](NC(=O)[C@H](CC(C)C)NC(=O)CNC(=O)[C@H](Cc1c[nH]c2ccccc12)NC(=O)[C@H](Cc1ccccc1)NC(=O)[C@@H](N)CCCN=C(N)N)C(N)=O` (H-RFWGLM-NH2), the EC50 is 4200 nM in test [2] and 360 nM in [5]. In [15], this molecule registered an Activity of 0.5. Also, the pD2 in [3] amounted to 6.44; in test [6], 5.38. This molecule gave an Intrinsic actvity in test [16] of 0.9. Besides, the RA in [8] turned out to be 4.2; in test [9], 0.5.
